Rows were chosen to be rich in hits. Some 2.9% of all compounds tested hit in one or more screens of this group.
ATG4B inhibitor: inhibitors of human ATG4B cysteine protease | ATG4B cleavage of LC3-PLA2, NBD-HPC fluorescence, 1 h | inhibition, % at 8.33 µM | hit rate 0.51% among 340,000; in the data active = inhibition above about 40%
HTRA1 inhibitor: blocks human HTRA1 serine peptidase | Q92743 | recombinant HTRA1, FP-rhodamine activity-based probe, fluorescence polarization | inhibition, % at 5.96 µM | hit rate 0.5% among 340,000; in the data active = inhibition above about 36%
Target sequence (Q92743 whole entry, looked up): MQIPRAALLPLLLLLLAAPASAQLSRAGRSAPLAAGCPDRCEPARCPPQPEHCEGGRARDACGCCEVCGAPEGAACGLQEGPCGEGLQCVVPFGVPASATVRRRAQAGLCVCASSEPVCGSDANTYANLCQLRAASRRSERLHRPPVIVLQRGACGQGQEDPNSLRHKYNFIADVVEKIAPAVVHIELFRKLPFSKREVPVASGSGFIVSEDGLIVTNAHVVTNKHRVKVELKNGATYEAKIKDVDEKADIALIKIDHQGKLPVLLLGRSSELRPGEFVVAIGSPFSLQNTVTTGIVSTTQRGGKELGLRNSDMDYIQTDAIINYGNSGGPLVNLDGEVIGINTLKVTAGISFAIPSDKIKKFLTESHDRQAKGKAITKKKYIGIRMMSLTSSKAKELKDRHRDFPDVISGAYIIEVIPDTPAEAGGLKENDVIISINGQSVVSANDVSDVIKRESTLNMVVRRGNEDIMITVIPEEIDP
PRMT1 inh: inhibitors of human PRMT1 | recombinant PRMT1, activity-based probe fluorescence polarization | inhibition, % at 2.79 µM | hit rate 1.3% among 370,000 | AID 652257;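 active = inhibition above about 21% made by adding two undisclosed values, limit read from the data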
SIAE primary: blocks human sialic acid acetylesterase; Q9HAT2; SIAE FP-Rh probe binding, fluorescence polarization; inhibition, % at 9.66 µM; hit rate 0.69% among 370,000;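 active = inhibition above a cutoff: mean of compounds within the control limits plus 3 SD of those, cut at about 17% in these data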
mABHD4 FP: ABHD4 (mouse) inhibition, primary FP screen; Q8VD66; purified mABHD4, FP-Rh probe fluorescence polarization; inhibition, % at 8.92 µM; hit rate 0.54% among 370,000; AID 720543;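 active = inhibition exceeding the mean over every tested compound plus 3 SD, cut at about 30% in these data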
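system = mouse ABHD4 enzyme, wild type | medium = HEPES pH 7.0, NaCl, Pluronic buffer | also added = FP-Rh probe | incubation = Enzyme–compound pre-incubation 45 min, then probe 60 min, both 25 °C | technique = fluorescence polarization, excitation 525 nm, emission 598 nm, BODIPY TMR filters | controls = S159A mutant high control, sample median low control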
TCR-CD3 inh: human TCR-CD3 binding inhibition; TAMRA-labeled TCR probe fluorescence, biochemical; inhibition, % at 9.4 µM; hit rate 0.37% among 360,000;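 also: recombinant mutant TCR 2C K166C tagged with TAMRA read by polarization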
HTRA1 conf: confirmation of human HTRA1 inhibitors; shares compounds with HTRA1 inhibitor; recombinant HTRA1, FP-rhodamine activity-based probe, fluorescence polarization; inhibition, % at 5.96 µM; hit rate 66% among 1,600; AID 540248;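 active = mean inhibition over three repeats above a set limit taken from the earlier primary screen, cut at about 37% in these data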;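 also: inhibitors block probe binding so polarization drops and inhibition rises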
BSA TAMRA ctr: counter-screen for TCR-CD3 interaction inhibitors: BSA probe; shares compounds with TCR-CD3 inh; TAMRA-labeled BSA probe fluorescence counterscreen; inhibition, % at 9.4 µM; hit rate 10% among 1,200; in the data active = inhibition above about 23%
TCR-CD3 inh conf: confirmation of human TCR-CD3 interaction inhibitors; shares compounds with TCR-CD3 inh; hit rate 48% among 1,200; inhibition, % at 9.4 µM; TAMRA-labeled TCR probe fluorescence binding assay
PRMT1 inh conf: confirmation of human PRMT1 inhibitors | shares compounds with PRMT1 inh | recombinant His-PRMT1, activity-based probe fluorescence polarization | inhibition, % at 2.79 µM | hit rate 42% among 3,300 | AID 687036;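 active = mean inhibition across replicates above the hit cutoff derived for the earlier primary screen, cut at about 22% in these data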
ABHD4 confirm: confirmation of mouse ABHD4 inhibitors | shares compounds with mABHD4 FP | purified mABHD4, FP-Rh probe fluorescence polarization | inhibition, % at 8.92 µM | hit rate 55% among 1,800 | AID 720658;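 active = mean inhibition across replicates above the hit cutoff set in the primary screen, cut at about 30% in these data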
SIAE inh conf: confirmation of human SIAE inhibitors | shares compounds with SIAE primary | SIAE FP-Rh activity-based probe, fluorescence polarization | inhibition, % at 9.66 µM | hit rate 13% among 2,300;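 active = mean inhibition of the replicates above the hit cutoff set in the primary screen, cut at about 17% in these data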;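 also: inhibitors lower polarization as more probe stays unbound to SIAE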
Numbers stand for hits; . = inactive; / = no result given; + = active, no number. Rule as the data show it, unless noted: active = inhibition above about 19%; inactive = the rest.

SMILES	ATG4B inhibitor	HTRA1 inhibitor	PRMT1 inh	SIAE primary	mABHD4 FP	TCR-CD3 inh	HTRA1 conf	BSA TAMRA ctr	TCR-CD3 inh conf	SIAE inh conf	others
CCN(Cc1cn(Cc2ccccc2)nn1)S(=O)(=O)c1ccc(F)cc1Br	/	/	.	.	.	/	/	/	/	/
O=C(N/N=C/c1ccc(O)c(O)c1)NC12CC3CC(CC(C3)C1)C2	.	68	.	.	33	.	82	/	/	/	ABHD4 confirm=31
CN(C)S(=O)(=O)c1cccc(NC(=S)N/N=C/c2ccc(O)c(O)c2O)c1	.	44.8	36.5	35.2	32.0	50.6	49.4	/	/	27.4	PRMT1 inh conf=84.1;ABHD4 confirm=81.9
O=C1CC(/C=C/c2ccccn2)=Nc2ccccc2N1	.	.	.	.	.	.	/	/	/	/
CSc1nc(C)c(C(=O)Nc2ccccc2)c(-c2ccco2)c1C#N	.	.	.	.	.	.	/	/	/	/
COc1ccc(OCC(=O)N2CCC(n3nccc3NC(=O)C3CC3)CC2)cc1	.	.	.	.	.	21	/	.	.	/
Cn1c(O)c(/C=N/NC(=O)c2cc3ccccc3cc2O)c2ccccc21	.	54	.	23	40	50	55	.	53	.	ABHD4 confirm=44
Cc1cccc(C(=O)OCC(=O)NC(C)CCc2ccccc2)c1 (centres undefined)	.	.	.	.	.	.	/	/	/	/
CCOc1ccc(-n2c(COc3ccc(C)cc3)nnc2SCC(=O)Nc2ccc(F)c(F)c2)cc1	/	/	.	.	.	/	/	/	/	/
O=C(NCc1ccc(Cl)cc1)C1CCCN(c2ncccn2)C1 (centres undefined)	/	/	.	.	.	/	/	/	/	/
CCOC(=O)c1c(NC(=S)Nc2ccccc2)sc2c1CC(C)(C)SC2	.	.	.	.	.	.	/	/	/	/
CCOC(=O)C1(C)C=C(Nc2ccc(O)cc2)C(=O)N1c1ccc(O)cc1 (centres undefined)	.	55	33	.	76	40	.	.	.	/	ABHD4 confirm=.
Cc1cc(NC(=O)c2ccc(NS(=O)(=O)c3ccccc3)cc2)no1	/	/	.	.	.	/	/	/	/	/
CCCCCCC(=O)NC1CCCCN(Cc2ccc(Cl)cc2)C1=O (centres undefined)	/	/	.	.	.	/	/	/	/	/
COC(=O)[C@]12C[C@H](CC(=O)NCc3ccccc3)C(=O)N(CCC3=CCCCC3)C1=C[C@H](C1CCCC1)O[C@@H]2C	/	/	.	.	.	/	/	/	/	/
O=c1c(-c2ccc([N+](=O)[O-])cc2)coc2c(O)c(O)ccc12	.	66	38	.	42	.	68	/	/	/	ABHD4 confirm=.
COc1cccc(C(NC(C)=O)c2ccc3cccnc3c2O)c1 (centres undefined)	.	.	.	.	.	.	/	/	/	/
CCCCCCC(=O)NC1CCCCN(Cc2ccccc2C)C1=O (centres undefined)	/	/	.	.	.	/	/	/	/	/
O=C(/C=C/NNC(=O)c1ccc(Cl)cc1)c1ccccc1	.	.	.	.	.	.	/	/	/	/
COC(=O)C1CN(Cc2ccc(OC)cc2)CCS(=O)(=O)N1Cc1cn(Cc2ccccc2)nn1 (centres undefined)	/	/	.	.	.	/	/	/	/	/
Cc1ccc([N+](=O)[O-])cc1-c1[nH]c(-c2ccc(O)c(O)c2)nc1-c1ccccc1	.	68.6	.	34.3	.	.	85.3	/	/	.
COc1ccc(OC)c(S(=O)(=O)N2CCC(C(=O)NCC3COCCO3)CC2)c1 (centres undefined)	/	/	.	.	.	/	/	/	/	/
O=C(/C=C(\Nc1ccc(F)cc1)c1ccccc1)c1ccccc1	/	/	.	.	.	.	/	/	/	/
COC(=O)CN1C(=O)N/C(=C/c2ccc(OC)cc2)C1=O	.	.	.	.	.	.	/	/	/	/
CCOC(=O)N1CCN(S(=O)(=O)c2ccc(C(=O)NNc3nc4ccc(Cl)cc4s3)cc2)CC1	.	51.0	/	/	/	/	77.6	/	/	/
SMILES	ATG4B inhibitor	HTRA1 inhibitor	PRMT1 inh	SIAE primary	mABHD4 FP	TCR-CD3 inh	HTRA1 conf	BSA TAMRA ctr	TCR-CD3 inh conf	SIAE inh conf	others
Cc1ccc(NC(=O)CS(=O)CC(=O)Nc2ccccc2-c2ccc(C)o2)cc1 (centres undefined)	.	57.0	51.2	33.0	44.5	85.9	.	.	.	.	ABHD4 confirm=.
O=C(N/N=C/c1cccc([N+](=O)[O-])c1O)c1cccs1	.	.	.	.	.	29	/	.	31	/
O=C(N/N=C/c1cc([N+](=O)[O-])cc([N+](=O)[O-])c1O)/C(=C\c1cccs1)NC(=O)c1ccccc1	.	.	.	.	.	47	/	.	45	/
CCCCC(=O)Nc1nc(C)c(-c2csc(Nc3cc(OC)ccc3OC)n2)s1	.	39	.	.	42	.	.	/	/	/	ABHD4 confirm=66
O=C(COc1ccccc1C(=O)NCc1ccccc1)Nc1ccc(I)cc1	/	/	.	.	.	/	/	/	/	/
Cc1cc2c(N)cccc2nn1	.	100.7	43.7	142.2	167.8	+	.	/	/	65.1	ABHD4 confirm=116.4
C=CCn1c(=NC(=O)c2ccc(S(=O)(=O)N3CCc4ccccc4C3)cc2)sc2cc(S(N)(=O)=O)ccc21	.	.	.	.	.	30.8	/	.	31.1	/
O=[N+]([O-])c1ccc(OC[C@@H](O)CN2CCC(C(O)(c3ccccc3)c3ccccc3)CC2)c(Cl)c1	/	/	.	.	.	/	/	/	/	/
Cc1ccc(N(C(=O)c2ccc(S(=O)(=O)N3CCCC3)cc2)C2C=CS(=O)(=O)C2)cc1 (centres undefined)	.	.	.	.	.	.	/	/	/	/
O=C(c1ccc(Br)cn1)N1CCC(Oc2cccnc2)CC1	/	/	.	.	.	/	/	/	/	/
O=C(O)c1ccccc1NS(=O)(=O)c1ccc(N/N=C/c2ccc(O)c(O)c2)c([N+](=O)[O-])c1	.	66	33	.	81	19	143	.	43	/	PRMT1 inh conf=40;ABHD4 confirm=100
O=C(NCc1cccs1)C1CCCN(S(=O)(=O)c2cccc3ccccc23)C1 (centres undefined)	/	/	.	.	.	/	/	/	/	/
Cc1ccc(-c2nc(C3CCCN(S(=O)(=O)c4cccs4)C3)no2)cc1 (centres undefined)	/	/	.	.	.	/	/	/	/	/
COc1ccc(N/N=C(/N=Nc2nc(C)cc(=O)[nH]2)c2ccccc2)cc1	.	71	.	.	40	.	76	/	/	/	ABHD4 confirm=42
